# From ChEMBL document CHEMBL1817631, “Synthesis and characterization of tritylthioethanamine derivatives with potent KSP inhibitory activity” (Bioorg Med Chem, 2011)
# Calls of active or inactive are those of the source. The calls are words filed in the database; no cut-off is given here.
# Experiments:
# [1] = biological target: T1, Kinesin-like protein Klp61F (Drosophila melanogaster) (UniProt P46863); assay: Inhibition of Drosophila melanogaster Klp61F in S2 cells at 100 uM up to 7 hrs by immunofluorescence analysis; format: cell-based
# T1 sequence (whole entry): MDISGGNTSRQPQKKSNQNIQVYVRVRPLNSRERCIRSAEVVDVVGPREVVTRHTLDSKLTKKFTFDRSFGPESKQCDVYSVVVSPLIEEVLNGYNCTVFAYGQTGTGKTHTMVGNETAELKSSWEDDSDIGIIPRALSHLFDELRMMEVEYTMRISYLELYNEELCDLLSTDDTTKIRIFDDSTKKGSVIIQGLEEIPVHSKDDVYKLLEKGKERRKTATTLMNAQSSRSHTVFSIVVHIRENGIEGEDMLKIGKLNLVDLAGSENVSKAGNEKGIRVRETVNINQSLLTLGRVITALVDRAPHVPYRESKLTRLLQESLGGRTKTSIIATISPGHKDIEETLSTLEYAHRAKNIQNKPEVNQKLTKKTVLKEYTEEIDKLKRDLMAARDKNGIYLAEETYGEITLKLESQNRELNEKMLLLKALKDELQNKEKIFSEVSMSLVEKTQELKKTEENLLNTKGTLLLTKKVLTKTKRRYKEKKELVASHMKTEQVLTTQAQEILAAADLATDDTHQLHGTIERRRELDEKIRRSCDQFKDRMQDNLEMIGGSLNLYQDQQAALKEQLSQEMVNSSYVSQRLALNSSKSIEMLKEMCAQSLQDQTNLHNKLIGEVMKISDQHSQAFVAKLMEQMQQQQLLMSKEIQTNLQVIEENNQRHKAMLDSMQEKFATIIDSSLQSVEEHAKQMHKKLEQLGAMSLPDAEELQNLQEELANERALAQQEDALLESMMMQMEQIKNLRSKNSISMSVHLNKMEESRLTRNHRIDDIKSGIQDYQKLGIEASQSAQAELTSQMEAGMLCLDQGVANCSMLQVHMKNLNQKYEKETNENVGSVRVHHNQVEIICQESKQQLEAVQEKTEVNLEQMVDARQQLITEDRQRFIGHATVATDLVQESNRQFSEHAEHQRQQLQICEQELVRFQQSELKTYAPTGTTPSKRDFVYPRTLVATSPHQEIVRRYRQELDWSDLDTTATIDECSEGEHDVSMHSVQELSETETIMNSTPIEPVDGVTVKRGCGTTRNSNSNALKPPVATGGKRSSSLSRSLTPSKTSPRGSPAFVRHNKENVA
# Procedure, shortened: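 Drosophila S2 cells were exposed to compound over a three-log concentration range up to 100 μM, with treatments extending up to 7 h. Bipolar spindle formation was scored by immunofluorescence.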
# SK-OV-3 = assay: Growth inhibition of human SKOV3 cells; format: functional
# [2] = Growth inhibition of human […] cells; format: functional
# HL-60(TB) = assay: Growth inhibition of human HL-60(TB) cells; format: functional
# KM12 = assay: Growth inhibition of human KM12 cells; format: functional
# HCT-15 = assay: Growth inhibition of human HCT15 cells; format: functional
# K562 = assay: Growth inhibition of human K562 cells; format: functional
# UACC-257 = assay: Growth inhibition of human UACC257 cells; format: functional
# SK-MEL-5 = assay: Growth inhibition of human SK-MEL-5 cells; format: functional
# SW-620 = assay: Growth inhibition of human SW620 cells; format: functional
# [3] = Inhibition of bipolar spindle formation in Strongylocentrotus purpuratus eggs; format: functional, Egg
# Procedure, shortened: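 S. purpuratus eggs (gametes released with 0.5M KCl) were fertilized in artificial seawater with 2 mM 3-amino triazole and stripped of envelopes 20 min post-fertilization. They were then cultured with 0.1% DMSO or inhibitor at 100 nM–100 μM, fixed at first mitosis and stained for microtubules and DNA. 100 cells per condition were scored for bipolar spindles to derive EC50.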
# [4] = biological target: Chromosome-associated kinesin KIF4A (Homo sapiens) (UniProt O95239); assay: Inhibition of chromokinesin
# Sequence of Chromosome-associated kinesin KIF4A (Homo sapiens) (O95239 whole entry): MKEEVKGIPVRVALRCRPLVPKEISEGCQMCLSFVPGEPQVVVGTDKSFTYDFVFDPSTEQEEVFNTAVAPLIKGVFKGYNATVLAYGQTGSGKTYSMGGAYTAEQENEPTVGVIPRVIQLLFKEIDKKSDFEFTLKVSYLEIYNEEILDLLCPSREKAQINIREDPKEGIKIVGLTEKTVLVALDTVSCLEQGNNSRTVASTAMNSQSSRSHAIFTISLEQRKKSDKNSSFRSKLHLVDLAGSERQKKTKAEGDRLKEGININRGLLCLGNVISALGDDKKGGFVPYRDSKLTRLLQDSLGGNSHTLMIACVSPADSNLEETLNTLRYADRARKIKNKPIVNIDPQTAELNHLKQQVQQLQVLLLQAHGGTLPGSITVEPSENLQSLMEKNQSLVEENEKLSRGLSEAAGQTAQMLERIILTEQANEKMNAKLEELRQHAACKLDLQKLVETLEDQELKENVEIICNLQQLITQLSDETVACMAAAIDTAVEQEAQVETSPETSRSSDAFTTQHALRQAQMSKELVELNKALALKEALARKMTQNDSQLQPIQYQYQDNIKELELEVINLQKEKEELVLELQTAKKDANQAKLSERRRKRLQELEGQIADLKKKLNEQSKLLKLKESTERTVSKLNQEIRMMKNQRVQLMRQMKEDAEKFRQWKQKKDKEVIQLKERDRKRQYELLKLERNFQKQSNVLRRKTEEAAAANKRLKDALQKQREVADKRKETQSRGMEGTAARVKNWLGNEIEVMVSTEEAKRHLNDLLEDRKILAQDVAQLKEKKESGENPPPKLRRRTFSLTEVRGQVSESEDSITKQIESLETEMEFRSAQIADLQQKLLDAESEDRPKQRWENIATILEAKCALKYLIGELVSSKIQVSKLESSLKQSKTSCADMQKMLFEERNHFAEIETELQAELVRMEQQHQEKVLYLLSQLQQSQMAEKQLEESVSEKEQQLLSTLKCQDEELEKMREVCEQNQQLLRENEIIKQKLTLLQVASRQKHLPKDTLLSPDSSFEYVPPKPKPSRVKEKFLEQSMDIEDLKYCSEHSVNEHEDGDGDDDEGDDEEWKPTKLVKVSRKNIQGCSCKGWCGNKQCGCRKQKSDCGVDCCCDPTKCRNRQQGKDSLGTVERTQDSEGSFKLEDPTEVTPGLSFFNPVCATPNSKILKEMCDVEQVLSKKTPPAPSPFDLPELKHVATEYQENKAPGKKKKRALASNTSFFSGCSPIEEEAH
# U-251 = assay: Growth inhibition of human U251 cells; format: functional
# HeLa [5] = assay: Induction of KSP depletion in human HeLa cells after 4 hrs by immunofluorescence analysis relative to STLC; format: functional
# Procedure, shortened: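 HeLa cells in MEM/Earle's BSS with 10% FBS at 37°C, 5% CO2 were exposed 4 h to DMSO-dissolved compound over a range of doses. They were then fixed in 100% MeOH at −20°C (≥30 min), rehydrated in PBS, blocked in PBS-5% BSA, and stained overnight at 4°C with mouse anti-KSP plus rabbit anti-EB1 (microtubules). DNA was counterstained. Green channel was imaged at equal exposure.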
# SF-539 = assay: Growth inhibition of human SF539 cells; format: functional
# HeLa [6] = assay: Induction of KSP depletion in human HeLa cells after 4 hrs by immunofluorescence analysis; format: functional, cell-based
# Procedure, shortened: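 HeLa cells were treated 4 h across a concentration series of compound in DMSO, then fixed in 100% MeOH at −20 °C. They were probed overnight at 4 °C with mouse anti-KSP and rabbit anti-EB1 to mark microtubules, with Alexa Fluor secondaries and DNA counterstain. KSP (green channel) images were taken at equivalent exposure times.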
# SR = assay: Growth inhibition of human SR cells; format: functional
# UO-31 = assay: Growth inhibition of human UO31 cells; format: functional
# HCC 2998 = assay: Growth inhibition of human HCC2998 cells; format: functional
# [7] = biological target: Kinesin-like protein KIF2C (Homo sapiens) (UniProt Q99661); assay: Inhibition of MACK
# Sequence of Kinesin-like protein KIF2C (Homo sapiens) (Q99661 whole entry, the tested form may be a part): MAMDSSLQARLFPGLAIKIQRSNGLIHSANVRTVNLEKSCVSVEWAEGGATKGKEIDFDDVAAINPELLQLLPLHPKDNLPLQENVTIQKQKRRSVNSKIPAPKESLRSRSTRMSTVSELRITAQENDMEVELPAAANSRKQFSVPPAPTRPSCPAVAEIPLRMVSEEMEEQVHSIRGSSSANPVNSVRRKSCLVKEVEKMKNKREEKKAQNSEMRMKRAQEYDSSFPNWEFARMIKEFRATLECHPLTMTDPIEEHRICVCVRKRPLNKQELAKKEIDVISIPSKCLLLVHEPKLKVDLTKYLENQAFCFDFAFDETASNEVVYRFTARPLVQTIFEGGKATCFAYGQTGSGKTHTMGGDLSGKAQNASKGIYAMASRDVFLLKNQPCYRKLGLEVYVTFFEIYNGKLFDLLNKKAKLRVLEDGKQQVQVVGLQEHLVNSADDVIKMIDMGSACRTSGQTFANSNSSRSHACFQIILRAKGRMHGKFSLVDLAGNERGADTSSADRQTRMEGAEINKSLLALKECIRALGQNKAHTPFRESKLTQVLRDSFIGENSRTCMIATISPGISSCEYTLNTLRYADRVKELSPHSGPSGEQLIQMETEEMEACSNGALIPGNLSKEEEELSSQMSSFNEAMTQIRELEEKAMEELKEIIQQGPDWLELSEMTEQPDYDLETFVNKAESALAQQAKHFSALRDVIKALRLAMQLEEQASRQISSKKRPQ
# Procedure, shortened: (§1)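 Microtubule-activated ATPase end-point assay with kinesin motor domain at 0.08 μg/μl final. Reactions were started with 2 mM ATP, run 5 min at room temperature, and stopped with CytoPhos. After 10 min more, absorbance was read at 650 nm. Compounds were tested at 0.25–10 μM against a 0.1% DMSO control, in triplicate. IC50 came from four-parameter non-linear regression.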
# OVCAR-3 = assay: Growth inhibition of human OVCAR3 cells; format: functional
# HeLa [8] = assay: Inhibition of bipolar spindle formation in human HeLa cells at 1 uM; format: functional, cell-based
# Procedure, shortened: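 HeLa cells were grown in MEM with Earle's BSS, 10% FBS, sodium bicarbonate and pyruvate at 37°C in 5% CO2. They were exposed to compound in DMSO for 4 h, with 0.1% DMSO as carrier control. Cells were fixed in −20°C methanol and immunostained for tubulin, with DNA counterstained. Bipolar spindle formation was scored in 100 mitotic cells per condition.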
# MOLT-4 = assay: Growth inhibition of human MOLT4 cells; format: functional
# NCI-H322M = assay: Growth inhibition of human NCI-H322M cells; format: functional
# EKVX = assay: Growth inhibition of human EKVX cells; format: functional
# HT-29 = assay: Growth inhibition of human HT-29 cells; format: functional
# M14 = assay: Growth inhibition of human M14 cells; format: functional
# COLO 205 = assay: Growth inhibition of human COLO205 cells; format: functional
# SK-MEL-28 = assay: Growth inhibition of human SK-MEL-28 cells; format: functional
# OVCAR-4 = assay: Growth inhibition of human OVCAR4 cells; format: functional
# CAKI-1 = assay: Growth inhibition of human Caki1 cells; format: functional
# TK-10 = assay: Growth inhibition of human TK10 cells; format: functional
# UACC-62 = assay: Growth inhibition of human UACC62 cells; format: functional
# A549 = assay: Growth inhibition of human A549 cells; format: functional
# SF-268 = assay: Growth inhibition of human SF268 cells; format: functional
# CCRF-CEM = assay: Growth inhibition of human CCRF-CEM cells; format: functional
# Malme-3M = assay: Growth inhibition of human MALME-3M cells; format: functional
# 786-0 = assay: Growth inhibition of human 786-0 cells; format: functional
# OVCAR-8 = assay: Growth inhibition of human OVCAR8 cells; format: functional
# NCI-H522 = assay: Growth inhibition of human NCI-H522 cells; format: functional
# NCI-H226 = assay: Growth inhibition of human NCI-H226 cells; format: functional
# [9] = biological target: Centromere-associated protein E (Homo sapiens) (UniProt Q02224); assay: Inhibition of CENP-E; procedure, shortened: as §1
# Sequence of Centromere-associated protein E (Homo sapiens) (Q02224 whole entry): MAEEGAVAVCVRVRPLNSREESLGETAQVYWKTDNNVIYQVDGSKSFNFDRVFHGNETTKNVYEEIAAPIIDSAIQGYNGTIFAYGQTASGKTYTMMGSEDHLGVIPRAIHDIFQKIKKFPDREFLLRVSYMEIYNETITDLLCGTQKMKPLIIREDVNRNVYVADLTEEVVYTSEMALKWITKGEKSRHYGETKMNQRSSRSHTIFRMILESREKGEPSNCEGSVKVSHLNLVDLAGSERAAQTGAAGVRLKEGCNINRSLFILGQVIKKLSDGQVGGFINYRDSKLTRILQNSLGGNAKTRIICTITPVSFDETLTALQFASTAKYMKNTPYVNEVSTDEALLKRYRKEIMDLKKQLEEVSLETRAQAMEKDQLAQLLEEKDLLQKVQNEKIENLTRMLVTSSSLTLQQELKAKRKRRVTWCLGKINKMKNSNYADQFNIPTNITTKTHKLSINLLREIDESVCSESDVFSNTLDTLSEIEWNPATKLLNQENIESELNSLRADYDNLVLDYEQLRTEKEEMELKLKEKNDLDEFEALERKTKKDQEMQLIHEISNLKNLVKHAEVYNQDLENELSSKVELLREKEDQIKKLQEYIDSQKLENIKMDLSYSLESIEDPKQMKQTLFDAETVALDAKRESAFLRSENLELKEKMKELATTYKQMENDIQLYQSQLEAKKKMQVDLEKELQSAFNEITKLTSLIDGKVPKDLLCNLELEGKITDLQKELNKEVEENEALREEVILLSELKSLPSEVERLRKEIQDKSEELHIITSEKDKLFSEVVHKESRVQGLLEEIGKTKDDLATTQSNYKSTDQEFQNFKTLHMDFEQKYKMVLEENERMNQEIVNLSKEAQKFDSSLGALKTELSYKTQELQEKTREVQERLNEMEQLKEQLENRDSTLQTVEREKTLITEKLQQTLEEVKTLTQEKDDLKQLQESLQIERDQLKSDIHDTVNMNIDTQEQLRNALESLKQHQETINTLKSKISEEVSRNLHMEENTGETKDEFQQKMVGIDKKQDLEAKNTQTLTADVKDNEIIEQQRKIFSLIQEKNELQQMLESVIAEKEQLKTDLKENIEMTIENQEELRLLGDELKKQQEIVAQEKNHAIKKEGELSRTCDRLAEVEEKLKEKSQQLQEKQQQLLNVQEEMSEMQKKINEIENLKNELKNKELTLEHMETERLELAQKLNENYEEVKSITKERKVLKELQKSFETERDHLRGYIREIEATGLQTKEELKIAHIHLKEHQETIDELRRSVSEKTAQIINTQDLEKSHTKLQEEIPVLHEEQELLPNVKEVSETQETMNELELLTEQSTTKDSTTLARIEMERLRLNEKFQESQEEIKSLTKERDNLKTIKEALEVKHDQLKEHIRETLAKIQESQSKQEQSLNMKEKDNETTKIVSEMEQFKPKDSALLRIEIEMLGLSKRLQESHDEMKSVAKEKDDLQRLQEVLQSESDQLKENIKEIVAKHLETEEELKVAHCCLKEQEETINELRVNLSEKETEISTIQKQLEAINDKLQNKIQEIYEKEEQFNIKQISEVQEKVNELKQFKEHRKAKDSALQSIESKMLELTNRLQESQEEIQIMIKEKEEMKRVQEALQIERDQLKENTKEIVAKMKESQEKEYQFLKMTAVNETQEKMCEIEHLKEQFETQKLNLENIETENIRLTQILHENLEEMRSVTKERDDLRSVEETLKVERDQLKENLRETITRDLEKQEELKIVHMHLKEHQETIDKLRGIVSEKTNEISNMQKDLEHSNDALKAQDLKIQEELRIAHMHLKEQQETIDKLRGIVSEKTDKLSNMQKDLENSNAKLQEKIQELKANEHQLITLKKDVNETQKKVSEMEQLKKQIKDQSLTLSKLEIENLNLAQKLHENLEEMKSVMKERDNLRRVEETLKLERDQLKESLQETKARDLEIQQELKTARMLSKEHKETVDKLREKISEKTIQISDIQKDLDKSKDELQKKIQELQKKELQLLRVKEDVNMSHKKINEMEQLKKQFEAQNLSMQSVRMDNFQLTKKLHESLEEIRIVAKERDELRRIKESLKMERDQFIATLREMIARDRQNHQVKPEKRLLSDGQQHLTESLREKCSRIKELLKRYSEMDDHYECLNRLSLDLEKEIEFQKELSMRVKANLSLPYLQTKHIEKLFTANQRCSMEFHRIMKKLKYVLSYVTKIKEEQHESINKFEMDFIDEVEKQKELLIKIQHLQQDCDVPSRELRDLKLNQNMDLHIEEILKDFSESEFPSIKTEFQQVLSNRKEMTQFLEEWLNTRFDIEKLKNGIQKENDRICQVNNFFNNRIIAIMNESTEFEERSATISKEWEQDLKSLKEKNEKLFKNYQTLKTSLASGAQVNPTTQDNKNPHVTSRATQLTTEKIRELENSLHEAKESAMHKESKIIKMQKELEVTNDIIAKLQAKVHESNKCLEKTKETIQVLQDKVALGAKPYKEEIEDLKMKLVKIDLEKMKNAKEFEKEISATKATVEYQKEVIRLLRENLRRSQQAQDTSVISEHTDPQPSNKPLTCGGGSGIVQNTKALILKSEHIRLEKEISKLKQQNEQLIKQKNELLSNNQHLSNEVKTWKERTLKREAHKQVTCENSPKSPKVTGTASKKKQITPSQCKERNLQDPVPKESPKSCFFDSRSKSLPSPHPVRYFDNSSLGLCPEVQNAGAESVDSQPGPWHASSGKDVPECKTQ
# HeLa [10] = assay: Effect on interphase microtubule organization in human HeLa cells at 1 uM; format: functional, cell-based
# Procedure, shortened: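 HeLa cells were grown in MEM/Earle's BSS with 10% FBS at 37 °C and 5% CO2, then treated 4 h with 1 μM compound or 0.1% DMSO carrier. Cells were fixed in 100% MeOH at −20 °C and blocked in PBS-5% BSA. They were stained overnight at 4 °C with mouse anti-tubulin and for DNA, then imaged by epifluorescence with structured illumination.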
# OVCAR-5 = assay: Growth inhibition of human OVCAR5 cells; format: functional
# ACHN = assay: Growth inhibition of human ACHN cells; format: functional
# SK-MEL-2 = assay: Growth inhibition of human SK-MEL-2 cells; format: functional
# SN12C = assay: Growth inhibition of human SN12C cells; format: functional
# LOX IMVI = assay: Growth inhibition of human LOXIMVI cells; format: functional
# SF-295 = assay: Growth inhibition of human SF295 cells; format: functional
# SNB-19 = assay: Growth inhibition of human SNB19 cells; format: functional
# HOP-62 = assay: Growth inhibition of human HOP62 cells; format: functional
# SNB-75 = assay: Growth inhibition of human SNB75 cells; format: functional
smiles,measurement,setting,value
COc1ccc(C(SC[C@@H](N)C(=O)O)(c2ccccc2)c2ccccc2)cc1,inhibition,[1],inactive
COc1ccc(C(SC[C@H](N)CO)(c2ccccc2)c2ccccc2)cc1,GI50,SK-OV-3,0.08 µM
same,GI50,[2],0.03 µM
same,GI50,HL-60(TB),0.19 µM
same,GI50,KM12,0.22 µM
same,GI50,HCT-15,0.21 µM
same,GI50,K562,0.06 µM
same,GI50,UACC-257,0.54 µM
same,GI50,SK-MEL-5,0.06 µM
same,GI50,SW-620,0.07 µM
same,EC50,[3],28 µM
same,inhibition,[4],inactive
same,GI50,U-251,0.19 µM
same,fold change (FC),HeLa [5],1.63
same,GI50,SF-539,0.26 µM
same,Activity,HeLa [6],Dose-dependent effect
same,GI50,SR,0.01 µM
same,GI50,UO-31,1.1 µM
same,GI50,HCC 2998,0.05 µM
same,inhibition,[7],inactive
same,GI50,OVCAR-3,0.2 µM
same,inhibition,HeLa [8],Active
same,GI50,MOLT-4,0.28 µM
same,GI50,NCI-H322M,0.11 µM
same,GI50,EKVX,0.51 µM
same,GI50,HT-29,0.34 µM
same,GI50,M14,0.02 µM
same,GI50,COLO 205,0.08 µM
same,GI50,SK-MEL-28,0.62 µM
same,GI50,OVCAR-4,1.62 µM
same,GI50,CAKI-1,0.45 µM
same,GI50,TK-10,0.46 µM
same,GI50,UACC-62,0.25 µM
same,GI50,A549,0.33 µM
same,GI50,SF-268,0.11 µM
same,GI50,CCRF-CEM,0.1 µM
same,GI50,Malme-3M,0.36 µM
same,GI50,786-0,0.44 µM
same,GI50,OVCAR-8,0.42 µM
same,GI50,NCI-H522,0.22 µM
same,GI50,NCI-H226,2.75 µM
same,inhibition,[9],inactive
same,Activity,HeLa [10],inactive
same,GI50,OVCAR-5,0.39 µM
same,GI50,ACHN,0.49 µM
same,GI50,SK-MEL-2,0.24 µM
same,GI50,SN12C,0.32 µM
same,GI50,LOX IMVI,0.49 µM
same,GI50,SF-295,0.28 µM
same,inhibition,[1],inactive
same,GI50,SNB-19,0.25 µM
same,GI50,HOP-62,0.51 µM
CCOC(=O)C1=C(C)NC(=S)NC1c1cccc(O)c1 (stereo not drawn) [MONASTROL],GI50,[2],31.6 µM
same,GI50,HL-60(TB),25.1 µM
same,GI50,HCT-15,39.8 µM
same,GI50,SK-MEL-5,39.8 µM
same,GI50,SW-620,39.8 µM
same,GI50,SF-539,50.1 µM
same,GI50,UO-31,100 µM
same,GI50,HCC 2998,39.8 µM
same,GI50,SNB-75,39.8 µM
same,GI50,NCI-H322M,39.8 µM
same,GI50,HT-29,79.4 µM
same,GI50,M14,25.1 µM
same,GI50,SK-MEL-28,79.4 µM
same,GI50,TK-10,100 µM
same,GI50,UACC-62,39.8 µM
same,GI50,OVCAR-5,79.4 µM
same,GI50,ACHN,79.4 µM
same,GI50,SN12C,39.8 µM
same,GI50,LOX IMVI,79.4 µM
same,GI50,SNB-19,79.4 µM
COc1ccc(C(SC[C@@H](N)CO)(c2ccccc2)c2ccccc2)cc1,inhibition,[1],inactive
